ChEMBL document CHEMBL5233208, “Optimization of P2Y12 Antagonist Ethyl 6-(4-((Benzylsulfonyl)carbamoyl)piperidin-1-yl)-5-cyano-2-methylnicotinate (AZD1283) Led to the Discovery of an Oral Antiplatelet Agent with Improved Druglike Properties” (J Med Chem, 2019)
Calls of active or inactive are those of the source. No cut-off for these calls is given here.

How the values were obtained:
Homo sapiens = organism: Homo sapiens; assay: Antiplatelet activity in human platelet-rich plasma assessed as inhibition of ADP-induced platelet aggregation by aggregometry; type: functional
Method in brief: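 Human PRP from healthy donors free of aspirin/NSAIDs for at least two weeks, drawn into ACD; PRP spun at 300 g for 10 min, PPP at 2000 g. Compound in 0.5% DMSO preincubated 2 min at 37 °C with stirring (900 rpm). Aggregation induced by 10 μM ADP (final) and followed optically for 5 min.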

Rattus norvegicus = assay: Antithrombotic activity in anesthetized Wistar rat model of FeCL3-induced carotid artery thrombosis assessed as reduction in thrombus weight at 10 mg/kg, po administered as single dose measured at 1.5 hrs post dose; type: functional, organism-based
Method in brief: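 Compounds in 0.5% CMC-Na given to Wistar rats as a single oral gavage dose (10 mL/kg). Rats anesthetized with 2% pentobarbital i.p. at 50 mg/kg and kept on a heating pad. At 1.5 h post-dose, filter paper soaked in 20% FeCl3 applied to the isolated left carotid artery for 10 min; thrombus weight recorded. Mean ± SEM, n = 10.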

[1] = Metabolic stability in rat liver microsomes assessed as half life at […] measured up to 60 mins in presence of NADPH regeneration system by LC-MS/MS analysis; type: ADME, Microsome
[2] = Metabolic stability in dog liver microsomes assessed as half life at […] measured up to 60 mins in presence of NADPH regeneration system by LC-MS/MS analysis; type: ADME, Canis lupus familiaris, Microsome
[3] = Metabolic stability in human liver microsomes assessed as half life at […] measured up to 60 mins in presence of NADPH regeneration system by LC-MS/MS analysis; type: ADME, Microsome
[4] = Cmax in Sprague-Dawley rat at 5 mg/kg,po measured up to 24 hrs by LC-MS/MS analysis; type: ADME, organism-based; design: time < 24 hrs, dose 5 mg/kg, route po; details: in vivo
[5] = Half life in Sprague-Dawley rat at 5 mg/kg,po measured up to 24 hrs by LC-MS/MS analysis; type: ADME, organism-based; details: in vivo
[6] = Tmax in Sprague-Dawley rat at 5 mg/kg,po measured up to 24 hrs by LC-MS/MS analysis; type: ADME, organism-based; details: in vivo
[7] = AUC (0 to infinity) in Sprague-Dawley rat at 5 mg/kg,po measured up to 24 hrs by LC-MS/MS analysis; type: ADME, organism-based; design: time < 24 hrs, dose 5 mg/kg, route po; details: in vivo
[8] = MRT in Sprague-Dawley rat at 5 mg/kg,po measured up to 24 hrs by LC-MS/MS analysis; type: ADME, organism-based; details: in vivo
Cytochrome P450 1A2 = target: T1, Cytochrome P450 1A2 (Homo sapiens, UniProt P05177); assay: Inhibition of CYP1A2 in human liver microsomes using phenacetin as substrate preincubated for 10 mins followed by NADPH addition and measured after 15 mins by LC-MS/MS analysis
T1 sequence (P05177 whole entry): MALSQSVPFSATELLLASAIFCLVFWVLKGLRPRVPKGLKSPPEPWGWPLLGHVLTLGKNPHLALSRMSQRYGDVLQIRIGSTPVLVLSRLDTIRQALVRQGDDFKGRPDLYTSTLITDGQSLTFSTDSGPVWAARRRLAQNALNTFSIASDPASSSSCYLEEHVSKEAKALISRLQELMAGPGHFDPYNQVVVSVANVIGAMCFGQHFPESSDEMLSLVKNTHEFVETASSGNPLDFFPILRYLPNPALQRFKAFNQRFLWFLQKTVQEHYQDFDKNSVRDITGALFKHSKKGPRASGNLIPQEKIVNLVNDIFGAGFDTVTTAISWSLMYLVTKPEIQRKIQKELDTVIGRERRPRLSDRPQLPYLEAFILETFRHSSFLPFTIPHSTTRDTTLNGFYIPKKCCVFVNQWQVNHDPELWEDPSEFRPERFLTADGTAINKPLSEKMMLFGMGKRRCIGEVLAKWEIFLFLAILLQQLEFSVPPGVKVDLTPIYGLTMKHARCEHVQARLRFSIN

Cytochrome P450 2C9 = Cytochrome P450 2C9 (Homo sapiens, UniProt P11712); assay: Inhibition of CYP2C9 in human liver microsomes using tolbutamide as substrate preincubated for 10 mins followed by NADPH addition and measured after 15 mins by LC-MS/MS analysis
Chain of Cytochrome P450 2C9 (P11712 whole entry): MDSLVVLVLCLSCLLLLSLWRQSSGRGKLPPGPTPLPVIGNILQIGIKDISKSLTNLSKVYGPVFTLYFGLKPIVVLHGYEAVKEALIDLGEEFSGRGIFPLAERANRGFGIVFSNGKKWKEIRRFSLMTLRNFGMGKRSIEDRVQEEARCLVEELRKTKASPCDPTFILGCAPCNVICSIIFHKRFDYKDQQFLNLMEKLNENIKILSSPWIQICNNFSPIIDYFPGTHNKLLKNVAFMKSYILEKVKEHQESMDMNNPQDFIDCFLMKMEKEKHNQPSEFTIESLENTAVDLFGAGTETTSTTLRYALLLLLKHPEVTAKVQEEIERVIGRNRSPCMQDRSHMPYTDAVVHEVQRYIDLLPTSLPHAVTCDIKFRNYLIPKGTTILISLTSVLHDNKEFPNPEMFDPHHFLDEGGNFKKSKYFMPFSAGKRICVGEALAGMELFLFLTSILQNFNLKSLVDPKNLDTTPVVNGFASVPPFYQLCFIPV

Cytochrome P450 2C19 = Cytochrome P450 2C19 (Homo sapiens, UniProt P33261); assay: Inhibition of CYP2C19 in human liver microsomes using S-mephenytoin as substrate preincubated for 10 mins followed by NADPH addition and measured after 15 mins by LC-MS/MS analysis
Chain of Cytochrome P450 2C19 (P33261 whole entry): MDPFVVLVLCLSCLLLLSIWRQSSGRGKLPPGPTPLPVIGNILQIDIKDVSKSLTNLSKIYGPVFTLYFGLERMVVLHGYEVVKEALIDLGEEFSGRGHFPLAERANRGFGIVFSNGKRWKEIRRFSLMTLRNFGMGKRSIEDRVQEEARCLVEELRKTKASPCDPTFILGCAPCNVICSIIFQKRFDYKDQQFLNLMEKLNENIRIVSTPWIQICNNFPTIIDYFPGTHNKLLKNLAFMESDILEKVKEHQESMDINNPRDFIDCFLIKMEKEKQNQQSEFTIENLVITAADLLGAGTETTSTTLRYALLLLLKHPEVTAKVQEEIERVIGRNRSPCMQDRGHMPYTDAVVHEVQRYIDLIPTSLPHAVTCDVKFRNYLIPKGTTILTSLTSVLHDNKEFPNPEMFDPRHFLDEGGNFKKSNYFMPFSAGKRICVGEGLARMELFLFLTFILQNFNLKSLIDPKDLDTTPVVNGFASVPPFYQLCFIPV

Cytochrome P450 2D6 = Cytochrome P450 2D6 (Homo sapiens, UniProt P10635); assay: Inhibition of CYP2D6 in human liver microsomes using dextromethorphan as substrate preincubated for 10 mins followed by NADPH addition and measured after 15 mins by LC-MS/MS analysis
Chain of Cytochrome P450 2D6 (P10635 whole entry): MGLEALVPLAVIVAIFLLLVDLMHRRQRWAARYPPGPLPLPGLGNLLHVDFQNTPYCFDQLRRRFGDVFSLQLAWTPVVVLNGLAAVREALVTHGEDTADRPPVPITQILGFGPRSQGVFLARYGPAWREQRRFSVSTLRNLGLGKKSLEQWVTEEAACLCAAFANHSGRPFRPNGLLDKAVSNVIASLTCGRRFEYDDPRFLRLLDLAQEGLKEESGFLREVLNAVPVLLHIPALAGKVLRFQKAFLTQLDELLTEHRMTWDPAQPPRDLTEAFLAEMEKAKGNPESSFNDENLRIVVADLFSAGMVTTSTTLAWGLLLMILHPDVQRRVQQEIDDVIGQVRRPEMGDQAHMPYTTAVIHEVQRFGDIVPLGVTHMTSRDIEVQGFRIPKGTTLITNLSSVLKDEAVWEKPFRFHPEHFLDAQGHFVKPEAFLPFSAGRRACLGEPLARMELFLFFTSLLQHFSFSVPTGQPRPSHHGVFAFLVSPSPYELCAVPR

Cytochrome P450 3A4 [9] = target: T2, Cytochrome P450 3A4 (Homo sapiens, UniProt P08684); assay: Inhibition of CYP3A4 in human liver microsomes using Midazolam as substrate preincubated for 10 mins followed by NADPH addition and measured after 15 mins by LC-MS/MS analysis
T2 sequence (P08684 whole entry): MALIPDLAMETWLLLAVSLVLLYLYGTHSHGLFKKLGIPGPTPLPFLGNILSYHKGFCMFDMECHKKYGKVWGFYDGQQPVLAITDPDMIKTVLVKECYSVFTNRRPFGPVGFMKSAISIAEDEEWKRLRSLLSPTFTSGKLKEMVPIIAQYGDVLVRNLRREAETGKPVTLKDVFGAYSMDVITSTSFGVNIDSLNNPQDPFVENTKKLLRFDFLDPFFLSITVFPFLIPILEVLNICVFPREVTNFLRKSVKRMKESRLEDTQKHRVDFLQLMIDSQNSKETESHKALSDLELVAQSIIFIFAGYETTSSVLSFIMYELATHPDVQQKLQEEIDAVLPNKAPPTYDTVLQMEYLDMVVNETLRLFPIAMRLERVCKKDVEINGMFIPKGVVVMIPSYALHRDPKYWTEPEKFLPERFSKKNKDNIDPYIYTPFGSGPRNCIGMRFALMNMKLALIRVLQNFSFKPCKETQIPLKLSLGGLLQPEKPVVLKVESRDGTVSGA

Cytochrome P450 3A4 [10] = target: T2, Cytochrome P450 3A4; assay: Inhibition of CYP3A4 in human liver microsomes using testosterone as substrate preincubated for 10 mins followed by NADPH addition and measured after 15 mins by LC-MS/MS analysis
[11] = Metabolic stability in rat liver microsomes assessed as intrinsic clearance at 0.1 µM measured up to 60 mins in presence of NADPH regeneration system by LC-MS/MS analysis; details: 1 h
[12] = Metabolic stability in dog liver microsomes assessed as intrinsic clearance at 0.1 µM measured up to 60 mins in presence of NADPH regeneration system by LC-MS/MS analysis; details: 1 h
[13] = Metabolic stability in human liver microsomes assessed as intrinsic clearance at 0.1 µM measured up to 60 mins in presence of NADPH regeneration system by LC-MS/MS analysis; details: 1 h

SMILES | IC50 (Homo sapiens) [µM] | also measured
N#Cc1cc2c(nc1N1CC(C(=O)NS(=O)(=O)c3ccc(Cl)s3)C1)COC2=O | 193 | –
N#Cc1cc2c(nc1N1CCC(C(=O)NS(=O)(=O)Cc3ccccc3)CC1)CCOC2=O | > 300 | –
N#Cc1cc2c(nc1N1CCC(C(=O)NS(=O)(=O)Cc3ccc(C(F)(F)F)cc3)CC1)COC2=O | 15.9 | –
CC1(C(=O)NS(=O)(=O)c2ccc(Cl)s2)CCN(c2nc3c(cc2C#N)C(=O)OC3)CC1 | 1.64 | Activity (Rattus norvegicus): Active; half-life [1]: 1.27 h; half-life [2]: 3.34 h; half-life [3]: 3.4 h; Cmax [4]: 479 ng/mL; half-life [5]: 1.26 h; Tmax [6]: 0.25 h; AUC(0-inf) [7]: 1060 ng·h/mL; MRT [8]: 1.98 h; IC50 (Cytochrome P450 1A2): > 50 µM; IC50 (Cytochrome P450 2C9): > 50 µM; IC50 (Cytochrome P450 2C19): 7.75 µM; IC50 (Cytochrome P450 2D6): > 50 µM; IC50 (Cytochrome P450 3A4 [9]): > 50 µM; IC50 (Cytochrome P450 3A4 [10]): > 50 µM; intrinsic clearance [11]: 27.6 mL/min/g; intrinsic clearance [12]: 10.5 mL/min/g; intrinsic clearance [13]: 10.3 mL/min/g
N#Cc1cc2c(nc1N1CCC(C(=O)NS(=O)(=O)Cc3ccc(F)cc3)CC1)COC2=O | 3.5 | –
N#Cc1cc2c(nc1N1CC(C(=O)NS(=O)(=O)Cc3ccccc3)C1)COC2=O | > 300 | –
N#Cc1cc2c(nc1N1CCC(C(=O)NS(=O)(=O)Cc3ccccc3F)CC1)COC2=O | 23.7 | –
N#Cc1cc2c(nc1N1CCC(C(=O)NS(=O)(=O)C3(c4ccccc4)CC3)CC1)COC2=O | 4.1 | –
CC1OC(=O)c2cc(C#N)c(N3CCC(C(=O)NS(=O)(=O)Cc4ccccc4)C3)nc21 (stereo unspecified) | > 300 | –
CC(c1ccccc1)S(=O)(=O)NC(=O)C1(F)CCN(c2nc3c(cc2C#N)C(=O)OC3)CC1 (stereo unspecified) | 9.95 | –
N#Cc1ccc(CS(=O)(=O)NC(=O)C2CCN(c3nc4c(cc3C#N)C(=O)OC4)CC2)cc1 | 8.9 | –
N#Cc1cc2c(nc1N1CCC(F)(C(=O)NS(=O)(=O)Cc3ccc(Cl)cc3)CC1)COC2=O | 37.2 | –
N#Cc1cc2c(nc1N1CCC(C(=O)NS(=O)(=O)Cc3ccccc3)CC1)CCC(F)C2=O (stereo unspecified) | 255 | –
N#Cc1cc2c(nc1N1CCC(C(=O)NS(=O)(=O)Cc3cccc(F)c3)CC1)COC2=O | 70.5 | –
CC1OC(=O)c2cc(C#N)c(N3CCC(C(=O)NS(=O)(=O)Cc4ccccc4)CC3)nc21 (stereo unspecified) | > 300 | –
N#Cc1cc2c(nc1N1CCC(C(=O)NS(=O)(=O)Cc3ccc(Cl)cc3)CC1)COC2=O | 4.42 | –
Cc1ccc(CS(=O)(=O)NC(=O)C2(F)CCN(c3nc4c(cc3C#N)C(=O)OC4)CC2)cc1 | 32.8 | –
N#Cc1cc2c(nc1N1CCC(C(=O)NS(=O)(=O)Cc3ccc(F)cc3F)CC1)COC2=O | 5.2 | –
